Active and inactive are the calls of the source. The rule behind the calls is not given here.
Assays:
MDA-MB-231 [1] = test: Effect on microtubule depolymerization in human MDA-MB-231 cells at 18 uM after 2 hrs; type: functional, cell-based
Summary of the method: (§1)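 MDA-MB-231/ATCC cells grown on glass coverslips (1 × 10⁴ cells) for 24 h, then exposed to 3.6, 9, 18, 27 or 36 µM at 37 °C for 2 h. Fixed in 4% paraformaldehyde, permeabilized with Triton X-100, and immunostained for α-tubulin and ninein with DAPI counterstain. Interphase microtubule networks compared with untreated cells by confocal microscopy.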

MDA-MB-231 [2] = test: Effect on microtubule depolymerization in human MDA-MB-231 cells at 27 uM after 2 hrs; type: functional, cell-based; summary of the method: as §1
MOLT-4 = test: Cytotoxicity against human MOLT4 cells; type: functional
Summary of the method: (§2)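 Tested in the NCI in vitro antitumor screening protocol across a tumor cell line panel. GI₅₀ is the concentration producing a 50% reduction in cell growth.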

HOP-62 = test: Cytotoxicity against human HOP62 cells; type: functional; summary of the method: as §2
NCI-H522 = test: Cytotoxicity against human NCI-H522 cells; type: functional; summary of the method: as §2
KM12 = test: Cytotoxicity against human KM12 cells; type: functional; summary of the method: as §2
SW-620 = test: Cytotoxicity against human SW620 cells; type: functional; summary of the method: as §2
SK-MEL-28 = test: Cytotoxicity against human SK-MEL28 cells; type: functional
Summary of the method: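 Tested in the NCI in vitro antitumor screening protocol against human tumour cell lines.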

SK-MEL-5 = test: Cytotoxicity against human SK-MEL5 cells; type: functional; summary of the method: as §2
UACC-257 = test: Cytotoxicity against human UACC257 cells; type: functional; summary of the method: as §2
IGROV-1 = test: Cytotoxicity against human IGROV1 cells; type: functional; summary of the method: as §2
OVCAR-3 = test: Cytotoxicity against human OVCAR-3 cells; type: functional; summary of the method: as §2
OVCAR-8 = test: Cytotoxicity against human OVCAR8 cells; type: functional; summary of the method: as §2
SK-OV-3 = test: Cytotoxicity against human SK-OV3 cells; type: functional; summary of the method: as §2
A498 = test: Cytotoxicity against human A498 cells; type: functional; summary of the method: as §2
ACHN = test: Cytotoxicity against human ACHN cells; type: functional; summary of the method: as §2
UO-31 = test: Cytotoxicity against human UO31 cells; type: functional
Summary of the method: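 NCI in vitro antitumor screening protocol; GI50 taken as the concentration giving 50% reduction in cell growth.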

MCF7 = test: Cytotoxicity against human MCF7 cells; type: functional; summary of the method: as §2
Hs-578T = test: Cytotoxicity against human HS578T cells; type: functional; summary of the method: as §2
BT-549 = test: Cytotoxicity against human BT549 cells; type: functional; summary of the method: as §2
K562 [3] = test: Cytotoxicity against human K562 cells; type: functional; summary of the method: as §2
MDA-MB-231 [4] = test: Cytotoxicity against human MDA-MB-231 cells; type: functional; summary of the method: as §2
K562 [5] = test: Cell cycle arrest in human K562 cells assessed as accumulation at G0/G1 phase at 50 uM after 24 hrs by flow cytometry; type: functional
Summary of the method: (§3)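 K-562 human leukemia cells were grown in RPMI 1640 with 10% fetal calf serum, glutamine and penicillin/streptomycin at 37 °C in 5% CO₂. Cells were exposed to compound at 50 µM for 24 h, then pelleted and PBS-washed. They were fixed in ice-cold ethanol for 30 min, treated with 1 mg/mL RNase A at 37 °C for 30 min, and stained with propidium iodide and Triton X-100 for 30 min at room temperature in the dark. Per-phase and sub-G1 percentages came from flow cytometry gating.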

K562 [6] = test: Cell cycle arrest in human K562 cells assessed as accumulation at sub-G1 phase at 50 uM after 24 hrs by flow cytometry; type: functional; summary of the method: as §3
MDA-MB-231 [7] = test: Cell cycle arrest in human MDA-MB-231 cells assessed as accumulation of 2N cells at 3.6 uM after 24 hrs by flow cytometry; type: functional
MDA-MB-231 [8] = test: Cell cycle arrest in human MDA-MB-231 cells assessed as accumulation at sub-G1 phase at 9.0 uM after 24 hrs by flow cytometry; type: functional
MDA-MB-231 [9] = test: Cell cycle arrest in human MDA-MB-231 cells assessed as accumulation at sub-G1 phase at 36.0 uM after 24 hrs by flow cytometry; type: functional
MDA-MB-231 [10] = test: Cell cycle arrest in human MDA-MB-231 cells assessed as accumulation of 4N cells at 3.6 uM after 24 hrs by flow cytometry; type: functional
MDA-MB-231 [11] = test: Cell cycle arrest in human MDA-MB-231 cells assessed as accumulation of 4N cells at 18.0 uM after 24 hrs by flow cytometry; type: functional
MDA-MB-231 [12] = test: Cell cycle arrest in human MDA-MB-231 cells assessed as accumulation of >4N cells at 36.0 uM after 24 hrs by flow cytometry; type: functional
MDA-MB-231 [13] = test: Cell cycle arrest in human MDA-MB-231 cells assessed as accumulation of 2N cells at 18.0 uM after 72 hrs by flow cytometry; type: functional
MDA-MB-231 [14] = test: Cell cycle arrest in human MDA-MB-231 cells assessed as accumulation of 2N cells at 27.0 uM after 72 hrs by flow cytometry; type: functional
MDA-MB-231 [15] = test: Cell cycle arrest in human MDA-MB-231 cells assessed as accumulation at sub-G1 phase at 27.0 uM after 72 hrs by flow cytometry; type: functional
MDA-MB-231 [16] = test: Cell cycle arrest in human MDA-MB-231 cells assessed as accumulation at sub-G1 phase at 36.0 uM after 72 hrs by flow cytometry; type: functional
MDA-MB-231 [17] = test: Cell cycle arrest in human MDA-MB-231 cells assessed as accumulation of 4N cells at 18.0 uM after 72 hrs by flow cytometry; type: functional
MDA-MB-231 [18] = test: Cell cycle arrest in human MDA-MB-231 cells assessed as accumulation of >4N cells at 18.0 uM after 72 hrs by flow cytometry; type: functional
[19] = system: MDA-MB-231 (Homo sapiens); test: Induction of apoptosis in human MDA-MB-231 cells assessed as induction of caspase 8 activation at 36 uM after 72 hrs by colorimetric assay relative to control
[20] = system: MDA-MB-231 (Homo sapiens); test: Induction of apoptosis in human MDA-MB-231 cells assessed as induction of caspase 9 activation at 36 uM after 72 hrs by colorimetric assay relative to control
[21] = read-out: LC50 (the source's name)

Nc1ccccc1C#C/C=C\C#Cc1ccccc1C(F)(F)F
Activity (MDA-MB-231 [1]): Active | Activity (MDA-MB-231 [2]): Active | GI50 (MOLT-4): > 100 µM | TGI (MOLT-4): > 100 µM | CC50 (MOLT-4; [21]): > 100 µM | GI50 (HOP-62): 0.77 µM | TGI (HOP-62): 26.1 µM | CC50 (HOP-62; [21]): 69.5 µM | GI50 (NCI-H522): 0.597 µM | TGI (NCI-H522): 12.2 µM | CC50 (NCI-H522; [21]): 51.2 µM | GI50 (KM12): 0.371 µM | TGI (KM12): 20.3 µM | CC50 (KM12; [21]): > 100 µM | GI50 (SW-620): 0.479 µM | TGI (SW-620): 19.7 µM | CC50 (SW-620; [21]): 69.2 µM | TGI (SK-MEL-28): 30.1 µM | CC50 (SK-MEL-28; [21]): 80.2 µM | GI50 (SK-MEL-5): 0.541 µM | TGI (SK-MEL-5): 15 µM | CC50 (SK-MEL-5; [21]): 42.2 µM | GI50 (UACC-257): 0.536 µM | TGI (UACC-257): 23.7 µM | CC50 (UACC-257; [21]): 58.4 µM | GI50 (IGROV-1): 0.349 µM | TGI (IGROV-1): 31.1 µM | CC50 (IGROV-1; [21]): > 100 µM | GI50 (OVCAR-3): 0.63 µM | TGI (OVCAR-3): 0.959 µM | CC50 (OVCAR-3; [21]): 24.1 µM | GI50 (OVCAR-8): 0.962 µM | TGI (OVCAR-8): 21.5 µM | CC50 (OVCAR-8; [21]): 80.7 µM | GI50 (SK-OV-3): 0.888 µM | TGI (SK-OV-3): 24.7 µM | CC50 (SK-OV-3; [21]): 98.7 µM | GI50 (A498): 0.973 µM | TGI (A498): 13.1 µM | CC50 (A498; [21]): 40.7 µM | GI50 (ACHN): 0.294 µM | TGI (ACHN): 15.7 µM | CC50 (ACHN; [21]): 48.3 µM | GI50 (UO-31): 3.06 µM | TGI (UO-31): 25.1 µM | CC50 (UO-31; [21]): 94.9 µM | GI50 (MCF7): 0.681 µM | TGI (MCF7): > 100 µM | CC50 (MCF7; [21]): > 100 µM | GI50 (Hs-578T): 0.501 µM | TGI (Hs-578T): 28.9 µM | CC50 (Hs-578T; [21]): > 100 µM | GI50 (BT-549): 0.699 µM | TGI (BT-549): 17.3 µM | CC50 (BT-549; [21]): 43.4 µM | GI50 (K562 [3]): 1 µM | GI50 (MDA-MB-231 [4]): 0.398 µM | Activity (K562 [5]): 6.7% | Activity (K562 [6]): 19.4% | Activity (MDA-MB-231 [7]): 9.5% | Activity (MDA-MB-231 [8]): 23.1% | Activity (MDA-MB-231 [9]): 23.6% | Activity (MDA-MB-231 [10]): 35.6% | Activity (MDA-MB-231 [11]): 31.9% | Activity (MDA-MB-231 [12]): 36.3% | Activity (MDA-MB-231 [13]): 7.1% | Activity (MDA-MB-231 [14]): 6.8% | Activity (MDA-MB-231 [15]): 65.4% | Activity (MDA-MB-231 [16]): 69.3% | Activity (MDA-MB-231 [17]): 17.4% | Activity (MDA-MB-231 [18]): 13% | fold change (FC) [19]: 4 | fold change (FC) [20]: 3.9

— ChEMBL document CHEMBL1149910, “2-(6-aryl-3(Z)-hexen-1,5-diynyl)anilines as a new class of potent antitubulin agents” (J Med Chem, 2008)
